Data published in ChEMBL document CHEMBL4715736, “Identification of anticancer agents based on the thieno[2,3-b]pyridine and 1H-pyrazole molecular scaffolds” (2016).

Columns and labels:
Assay type in all cases: functional
Conditions in all cases: read-out: Activity
[1] = test system: CCRF-CEM; test: Growth inhibition of human CCRF-CEM cells assessed as cell growth at 10 uM incubated for 48 hrs by sulforhodamine B assay relative to control
Summary of the method: (§1)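 NCI Developmental Therapeutics Program NCI60 panel. Compounds that were active in the 10 µM one-dose screen went on to dose–response testing. Growth at each concentration is expressed relative to untreated control (100%). GI50 (concentration giving 50% of maximal inhibition of proliferation) and TGI (concentration giving total growth inhibition) were derived from the curves.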

[2] = test system: RPMI-8226; test: Growth inhibition of human RPMI-8226 cells assessed as cell growth at 10 uM incubated for 48 hrs by sulforhodamine B assay relative to control
Summary of the method: (§2)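 Run by the NCI Developmental Therapeutics Program as part of its 60-line human tumour panel. Each compound tested at a single 10 µM dose. Growth expressed as % relative to untreated control cells (100%).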

[3] = test system: A549; test: Growth inhibition of human A549/ATCC cells assessed as cell growth at 10 uM incubated for 48 hrs by sulforhodamine B assay relative to control; summary of the method: as §1
[4] = test system: HOP-62; test: Growth inhibition of human HOP-62 cells assessed as cell growth at 10 uM incubated for 48 hrs by sulforhodamine B assay relative to control
Summary of the method: (§3)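 Submitted to the NCI Developmental Therapeutics Program for the NCI60 human tumour cell line panel. First screen at a single 10 µM concentration. Read-out is growth relative to untreated control cells set at 100%.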

[5] = test system: HOP-92; test: Growth inhibition of human HOP-92 cells assessed as cell growth at 10 uM incubated for 48 hrs by sulforhodamine B assay relative to control; summary of the method: as §3
[6] = test system: NCI-H23; test: Growth inhibition of human NCI-H23 cells assessed as cell growth at 10 uM incubated for 48 hrs by sulforhodamine B assay relative to control; summary of the method: as §3
[7] = test system: NCI-H322M; test: Growth inhibition of human NCI-H322M cells assessed as cell growth at 10 uM incubated for 48 hrs by sulforhodamine B assay relative to control; summary of the method: as §3
[8] = test system: NCI-H460; test: Growth inhibition of human NCI-H460 cells assessed as cell growth at 10 uM incubated for 48 hrs by sulforhodamine B assay relative to control; summary of the method: as §3
[9] = test system: COLO 205; test: Growth inhibition of human COLO 205 cells assessed as cell growth at 10 uM incubated for 48 hrs by sulforhodamine B assay relative to control; summary of the method: as §1
[10] = test system: HCC 2998; test: Growth inhibition of human HCC 2998 cells assessed as cell growth at 10 uM incubated for 48 hrs by sulforhodamine B assay relative to control; summary of the method: as §1
[11] = test system: HCT-116; test: Growth inhibition of human HCT-116 cells assessed as cell growth at 10 uM incubated for 48 hrs by sulforhodamine B assay relative to control; summary of the method: as §3
[12] = test system: KM12; test: Growth inhibition of human KM12 cells assessed as cell growth at 10 uM incubated for 48 hrs by sulforhodamine B assay relative to control; summary of the method: as §3
[13] = test system: SF-295; test: Growth inhibition of human SF-295 cells assessed as cell growth at 10 uM incubated for 48 hrs by sulforhodamine B assay relative to control; summary of the method: as §2
[14] = test system: SF-539; test: Growth inhibition of human SF-539 cells assessed as cell growth at 10 uM incubated for 48 hrs by sulforhodamine B assay relative to control; summary of the method: as §2
[15] = test system: SNB-19; test: Growth inhibition of human SNB-19 cells assessed as cell growth at 10 uM incubated for 48 hrs by sulforhodamine B assay relative to control; summary of the method: as §2
[16] = test system: U-251; test: Growth inhibition of human U-251 cells assessed as cell growth at 10 uM incubated for 48 hrs by sulforhodamine B assay relative to control; summary of the method: as §2
[17] = test system: LOX IMVI; test: Growth inhibition of human LOX IMVI cells assessed as cell growth at 10 uM incubated for 48 hrs by sulforhodamine B assay relative to control; summary of the method: as §3
[18] = test system: M14; test: Growth inhibition of human M14 cells assessed as cell growth at 10 uM incubated for 48 hrs by sulforhodamine B assay relative to control; summary of the method: as §3
[19] = test system: SK-MEL-28; test: Growth inhibition of human SK-MEL-28 cells assessed as cell growth at 10 uM incubated for 48 hrs by sulforhodamine B assay relative to control; summary of the method: as §2
[20] = test system: SK-MEL-5; test: Growth inhibition of human SK-MEL-5 cells assessed as cell growth at 10 uM incubated for 48 hrs by sulforhodamine B assay relative to control; summary of the method: as §2
[21] = test system: UACC-257; test: Growth inhibition of human UACC-257 cells assessed as cell growth at 10 uM incubated for 48 hrs by sulforhodamine B assay relative to control; summary of the method: as §2
[22] = test system: UACC-62; test: Growth inhibition of human UACC-62 cells assessed as cell growth at 10 uM incubated for 48 hrs by sulforhodamine B assay relative to control; summary of the method: as §2
[23] = test system: IGROV-1; test: Growth inhibition of human IGROV-1 cells assessed as cell growth at 10 uM incubated for 48 hrs by sulforhodamine B assay relative to control; summary of the method: as §3
[24] = test system: OVCAR-3; test: Growth inhibition of human OVCAR-3 cells assessed as cell growth at 10 uM incubated for 48 hrs by sulforhodamine B assay relative to control; summary of the method: as §2
[25] = test system: OVCAR-4; test: Growth inhibition of human OVCAR-4 cells assessed as cell growth at 10 uM incubated for 48 hrs by sulforhodamine B assay relative to control; summary of the method: as §2
[26] = test system: OVCAR-5; test: Growth inhibition of human OVCAR-5 cells assessed as cell growth at 10 uM incubated for 48 hrs by sulforhodamine B assay relative to control; summary of the method: as §2
[27] = test system: OVCAR-8; test: Growth inhibition of human OVCAR-8 cells assessed as cell growth at 10 uM incubated for 48 hrs by sulforhodamine B assay relative to control; summary of the method: as §2
[28] = test system: ACHN; test: Growth inhibition of human ACHN cells assessed as cell growth at 10 uM incubated for 48 hrs by sulforhodamine B assay relative to control
Summary of the method: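 NCI Developmental Therapeutics Program NCI60 human tumour cell line panel, one-dose primary screen with every compound at 10 µM. Growth is expressed as % of untreated control cells (100%).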

[29] = test system: RXF 393; test: Growth inhibition of human RXF 393 cells assessed as cell growth at 10 uM incubated for 48 hrs by sulforhodamine B assay relative to control; summary of the method: as §2
[30] = test system: SN12C; test: Growth inhibition of human SN12C cells assessed as cell growth at 10 uM incubated for 48 hrs by sulforhodamine B assay relative to control; summary of the method: as §2
[31] = test system: DU-145; test: Growth inhibition of human DU-145 cells assessed as cell growth at 10 uM incubated for 48 hrs by sulforhodamine B assay relative to control; summary of the method: as §1
[32] = test system: MCF7; test: Growth inhibition of human MCF7 cells assessed as cell growth at 10 uM incubated for 48 hrs by sulforhodamine B assay relative to control; summary of the method: as §3
[33] = test system: T47D; test: Growth inhibition of human T47D cells assessed as cell growth at 10 uM incubated for 48 hrs by sulforhodamine B assay relative to control; summary of the method: as §2
[34] = test system: MDA-MB-468; test: Growth inhibition of human MDA-MB-468 cells assessed as cell growth at 10 uM incubated for 48 hrs by sulforhodamine B assay relative to control; summary of the method: as §3

Structure (SMILES)	growth at 10 µM [1] [%]	growth at 10 µM [2] [%]	growth at 10 µM [3] [%]	growth at 10 µM [4] [%]	growth at 10 µM [5] [%]	growth at 10 µM [6] [%]	growth at 10 µM [7] [%]	growth at 10 µM [8] [%]	growth at 10 µM [9] [%]	growth at 10 µM [10] [%]	growth at 10 µM [11] [%]	growth at 10 µM [12] [%]	growth at 10 µM [13] [%]	growth at 10 µM [14] [%]	growth at 10 µM [15] [%]	growth at 10 µM [17] [%]	growth at 10 µM [18] [%]	growth at 10 µM [19] [%]	growth at 10 µM [20] [%]	growth at 10 µM [21] [%]	also measured
Cc1cccc(NC(=O)c2sc3nc4c(cc3c2N)CN(Cc2ccccc2)CC4)c1	98.9	101	84.2	110	100	100	103	98.6	104	104	92.6	96.4	110	79.9	110	95.8	106	103	103	89.8	growth at 10 µM [16]: 85.4%; growth at 10 µM [22]: 110%; growth at 10 µM [23]: 102%; growth at 10 µM [24]: 116%; growth at 10 µM [25]: 105%; growth at 10 µM [26]: 104%; growth at 10 µM [27]: 98.2%; growth at 10 µM [28]: 102%; growth at 10 µM [29]: 103%; growth at 10 µM [30]: 107%; growth at 10 µM [31]: 89.3%; growth at 10 µM [32]: 95.9%; growth at 10 µM [33]: 98.6%; growth at 10 µM [34]: 94.8%
CC(=O)c1cccc(NC(=O)c2sc3nc4c(cc3c2N)C(=O)CCC4)c1	99.7	92.7	92.8	97.9	92.8	98.8	111	108	100	97.7	108	95.2	90.8	101	99.5	106	100	92.4	96	99.3	growth at 10 µM [22]: 98.4%; growth at 10 µM [23]: 96.2%; growth at 10 µM [24]: 120%; growth at 10 µM [25]: 88.1%; growth at 10 µM [26]: 106%; growth at 10 µM [27]: 101%; growth at 10 µM [28]: 103%; growth at 10 µM [29]: 104%; growth at 10 µM [30]: 109%; growth at 10 µM [31]: 108%; growth at 10 µM [32]: 84.4%; growth at 10 µM [33]: 93.8%; growth at 10 µM [34]: 82.8%
CC(C)N1CCc2nc3sc(C(=O)Nc4ccccc4)c(N)c3cc2C1	100	98.2	89.8	94.1	55.6	97.9	108	99.6	102	110	102	101	105	93	105	102	108	108	95	95.1	growth at 10 µM [16]: 92.7%; growth at 10 µM [22]: 103%; growth at 10 µM [23]: 100%; growth at 10 µM [24]: 108%; growth at 10 µM [25]: 105%; growth at 10 µM [26]: 90.2%; growth at 10 µM [27]: 95.9%; growth at 10 µM [28]: 100%; growth at 10 µM [29]: 102%; growth at 10 µM [30]: 106%; growth at 10 µM [31]: 110%; growth at 10 µM [32]: 94.7%; growth at 10 µM [33]: 91.7%; growth at 10 µM [34]: 95.6%
